# Assay results as given in ChEMBL document CHEMBL1134340, “GnRH antagonists: a new generation of long acting analogues incorporating p-ureido-phenylalanines at positions 5 and 6” (J Med Chem, 2001).
# Where a SMILES comes first, the peptide text is derived from it. [ ]: non-standard residue; d: D form. Phe(4-NHCONH2) = NC(=O)Nc1ccc(C[C@H](N)C(=O)O)cc1; dPhe(4-NH2) = Nc1ccc(C[C@@H](N)C(=O)O)cc1; dPhe(4-Cl) = N[C@H](Cc1ccc(Cl)cc1)C(=O)O; d2Nal = N[C@H](Cc1ccc2ccccc2c1)C(=O)O; Lys(iPr) = CC(C)NCCCC[C@H](N)C(=O)O; d3Pal = N[C@H](Cc1cccnc1)C(=O)O
# How the values were obtained:
# Rattus norvegicus [1] = species on record: Rattus norvegicus; assay: Compound was tested for histamine release at a concentration of 100 ug/mL; format: functional
# Procedure, shortened: (§1)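 Sprague-Dawley rat peritoneal mast cells, Percoll-purified, in heparinized balanced salt solution with albumin, pH 7.2. Cells exposed to compound or vehicle for 2 min at 37 °C. Supernatant histamine measured spectrofluorometrically after o-phthalaldehyde derivatization; pellets lysed for retained histamine. Reported as % of total histamine released, corrected for spontaneous release in vehicle.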
# Rattus norvegicus [2] = species on record: Rattus norvegicus; assay: Compound was tested for inhibition of Leutenizing hormone release at 72 hours (long duration) in castrated male rat assay; format: functional; set-up: concentration or dose not given beside the values
# Procedure, shortened: (§2)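 Male Sprague-Dawley rats (180-200 g), castrated under ether 10 days earlier, 5 per group. 50 µg/rat given sc in 100 µL 40 mM phosphate buffer with 0.1% BSA and 0.6% DMSO; acyline run as internal standard. Tail blood taken predose and at 24, 48, 72, 96 (sometimes 120) h; plasma LH by RIA. Duration classed by >80% LH inhibition at each time.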
# Rattus norvegicus [3] = species on record: Rattus norvegicus; assay: Compound was tested for histamine release at a concentration of 30 ug/mL; format: functional; procedure, shortened: as §1
# [4] = molecular target: T1, Gonadotropin-releasing hormone receptor (Homo sapiens, UniProt P30968); assay: Antagonism of human GnHR receptor, determined in a reporter gene assay in HEK293 cells; format: functional, cell-based
# T1 sequence (P30968 whole entry): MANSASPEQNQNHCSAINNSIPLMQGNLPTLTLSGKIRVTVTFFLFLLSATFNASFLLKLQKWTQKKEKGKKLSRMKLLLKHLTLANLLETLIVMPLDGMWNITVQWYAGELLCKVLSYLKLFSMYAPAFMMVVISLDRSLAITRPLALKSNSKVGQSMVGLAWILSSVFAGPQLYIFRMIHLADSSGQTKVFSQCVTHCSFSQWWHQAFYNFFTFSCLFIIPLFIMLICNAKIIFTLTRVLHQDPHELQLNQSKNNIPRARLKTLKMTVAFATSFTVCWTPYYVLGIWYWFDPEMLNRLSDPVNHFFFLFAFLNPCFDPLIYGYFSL
# Procedure, shortened: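 HEK293 cells stably expressing cloned human GnRH receptor plus luciferase reporter under LH alpha subunit promoter, plated 24 h before assay. Compound in 1% DMSO added 10 min at 37 °C, then GnRH at 3 nM final; 5 h incubation, luciferase luminescence read. Six concentrations in duplicate; blank-subtracted cps as % of GnRH control; mean of two determinations.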
# Rattus norvegicus [5] = species on record: Rattus norvegicus; assay: Compound was tested for inhibition of Leutenizing hormone release at 24 hours (short duration) in castrated male rat assay; format: functional; set-up: concentration or dose not given beside the values; procedure, shortened: as §2
# Rattus norvegicus [6] = species on record: Rattus norvegicus; assay: Compound was tested for inhibition of Leutenizing hormone release at 48 hours (intermediate duration) in castrated male rat assay; format: functional; set-up: concentration or dose not given beside the values; procedure, shortened: as §2
# [7] = molecular target: T1, Gonadotropin-releasing hormone receptor; assay: Competitive antagonism of GnRH-induced response in the reporter gene assay; format: functional; settings: for Kb: read-out: pA2 (converted)
# Procedure, shortened: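 Same HEK293 human GnRH receptor luciferase reporter cells. Seven-point GnRH curve (10 µM to 10 pM final) run in duplicate without or with four to five increasing compound concentrations (10 min preincubation, 37 °C), then 5 h and luminescence. GnRH EC50 at each level by four-parameter logistic fit, giving pA2; mean of two determinations in duplicate.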
# Rattus norvegicus [8] = species on record: Rattus norvegicus; assay: Compound was tested for inhibition of Leutenizing hormone release at 96 hours (very long duration) in castrated male rat assay; format: functional; set-up: concentration or dose not given beside the values; procedure, shortened: as §2
# Rattus norvegicus [9] = species on record: Rattus norvegicus; assay: Compound was tested for histamine release at a concentration of 300 ug/mL; format: functional; procedure, shortened: as §1
structure (smiles),measurement,setting,value
CC(=O)N[C@H](Cc1ccc2ccccc2c1)C(=O)N[C@H](Cc1ccc(Cl)cc1)C(=O)N[C@H](Cc1cccnc1)C(=O)N[C@@H](CO)C(=O)N[C@@H](Cc1ccc(NC(=O)[C@@H]2CC(=O)NC(=O)N2)cc1)C(=O)N[C@H](Cc1ccc(NC(=O)[C@@H]2CC(=O)NC(=O)N2)cc1)C(=O)N[C@@H](CC(C)C)C(=O)N[C@@H](CCCCNC(C)C)C(=O)N1CCC[C@H]1C(=O)N[C@H](C)C(N)=O,HR,Rattus norvegicus [1],11%
same,Inhibition,Rattus norvegicus [2],>80%
same,HR,Rattus norvegicus [3],<10%
CC(=O)Nc1ccc(C[C@@H](NC(=O)[C@H](Cc2ccc(NC(=O)c3cnc(O)nc3O)cc2)NC(=O)[C@H](CO)NC(=O)[C@@H](Cc2cccnc2)NC(=O)[C@@H](Cc2ccc(Cl)cc2)NC(=O)[C@@H](Cc2ccc3ccccc3c2)NC(C)=O)C(=O)N[C@@H](CC(C)C)C(=O)N[C@@H](CCCCNC(C)C)C(=O)N2CCC[C@H]2C(=O)N[C@H](C)C(N)=O)cc1,IC50,[4],8.2 nM
same,Inhibition,Rattus norvegicus [5],>80%
CC(=O)Nc1ccc(C[C@H](NC(=O)[C@H](CO)NC(=O)[C@@H](Cc2cccnc2)NC(=O)[C@@H](Cc2ccc(Cl)cc2)NC(=O)[C@@H](Cc2ccc3ccccc3c2)NC(C)=O)C(=O)N[C@H](Cc2ccc(NC(=O)[C@@H]3CC(=O)NC(=O)N3)cc2)C(=O)N[C@@H](CC(C)C)C(=O)N[C@@H](CCCCNC(C)C)C(=O)N2CCC[C@H]2C(=O)N[C@H](C)C(N)=O)cc1,Inhibition,Rattus norvegicus [6],>80%
same,HR,Rattus norvegicus [1],64%
same,HR,Rattus norvegicus [3],17%
CCNC(=O)Nc1ccc(C[C@H](NC(=O)[C@H](CO)NC(=O)[C@@H](Cc2cccnc2)NC(=O)[C@@H](Cc2ccc(Cl)cc2)NC(=O)[C@@H](Cc2ccc3ccccc3c2)NC(C)=O)C(=O)N[C@H](Cc2ccc(NC(=O)NCC)cc2)C(=O)N[C@@H](CC(C)C)C(=O)N[C@@H](CCCCNC(C)C)C(=O)N2CCC[C@H]2C(=O)N[C@H](C)C(N)=O)cc1,IC50,[4],5 nM
same,Kb,[7],1.26 nM
same,Inhibition,Rattus norvegicus [5],>80%
CC(=O)Nc1ccc(C[C@@H](NC(=O)[C@H](CCNC(N)=O)NC(=O)[C@H](CO)NC(=O)[C@@H](Cc2cccnc2)NC(=O)[C@@H](Cc2ccc(Cl)cc2)NC(=O)[C@@H](Cc2ccc3ccccc3c2)NC(C)=O)C(=O)N[C@@H](CC(C)C)C(=O)N[C@@H](CCCCNC(C)C)C(=O)N2CCC[C@H]2C(=O)N[C@H](C)C(N)=O)cc1,Inhibition,Rattus norvegicus [5],>80%
CC(=O)N[C@H](Cc1ccc2ccccc2c1)C(=O)N[C@H](Cc1ccc(Cl)cc1)C(=O)N[C@H](Cc1cccnc1)C(=O)N[C@@H](CO)C(=O)N[C@@H](Cc1ccc(NC(=O)[C@@H]2CC(=O)NC(=O)N2)cc1)C(=O)N[C@H](Cc1ccc(CNC(N)=O)cc1)C(=O)N[C@@H](CC(C)C)C(=O)N[C@@H](CCCCNC(C)C)C(=O)N1CCC[C@H]1C(=O)N[C@H](C)C(N)=O,Inhibition,Rattus norvegicus [8],>80%
same,HR,Rattus norvegicus [9],64%
same,HR,Rattus norvegicus [1],48%
same,HR,Rattus norvegicus [3],21%
COc1ccc(NC(=O)NC[C@H](NC(=O)[C@H](CO)NC(=O)[C@@H](Cc2cccnc2)NC(=O)[C@@H](Cc2ccc(Cl)cc2)NC(=O)[C@@H](Cc2ccc3ccccc3c2)NC(C)=O)C(=O)N[C@H](Cc2ccc(NC(C)=O)cc2)C(=O)N[C@@H](CC(C)C)C(=O)N[C@@H](CCCCNC(C)C)C(=O)N2CCC[C@H]2C(=O)N[C@H](C)C(N)=O)cc1,Inhibition,Rattus norvegicus [5],>80%
CC(=O)N[C@H](Cc1ccc2ccccc2c1)C(=O)N[C@H](Cc1ccc(Cl)cc1)C(=O)N[C@H](Cc1cccnc1)C(=O)N[C@@H](CO)C(=O)N[C@@H](Cc1ccc(NC(=O)[C@H]2CC(=O)NC(=O)N2)cc1)C(=O)N[C@H](Cc1ccc(NC(=O)[C@H]2CC(=O)NC(=O)N2)cc1)C(=O)N[C@@H](CC(C)C)C(=O)N[C@@H](CCCCNC(C)C)C(=O)N1CCC[C@H]1C(=O)N[C@H](C)C(N)=O,Inhibition,Rattus norvegicus [8],>80%
same,IC50,[4]; hek293,7.7 nM
same,pA2,[7],9
same,HR,Rattus norvegicus [9],64%
same,HR,Rattus norvegicus [1],69%
CC(=O)Nc1ccc(C[C@@H](NC(=O)[C@H](Cc2ccc(NC(=O)[C@@H]3CC(=O)NC(=O)N3)cc2)N(C)C(=O)[C@H](CO)NC(=O)[C@@H](Cc2cccnc2)NC(=O)[C@@H](Cc2ccc(Cl)cc2)NC(=O)[C@@H](Cc2ccc3ccccc3c2)NC(C)=O)C(=O)N[C@@H](CC(C)C)C(=O)N[C@@H](CCCCNC(C)C)C(=O)N2CCC[C@H]2C(=O)N[C@H](C)C(N)=O)cc1,IC50,[4],8.1 nM
same,Kb,[7],0.794 nM
same,HR,Rattus norvegicus [1],124%
same,HR,Rattus norvegicus [3],50%
same,Inhibition,Rattus norvegicus [5],>80%
CC(=O)N[C@H](Cc1ccc2ccccc2c1)C(=O)N[C@H](Cc1ccc(Cl)cc1)C(=O)N[C@H](Cc1cccnc1)C(=O)N[C@@H](CO)C(=O)N[C@@H](Cc1ccc(NC(=O)[C@@H]2CC(=O)NC(=O)N2)cc1)C(=O)N[C@H](Cc1cccnc1)C(=O)N[C@@H](CC(C)C)C(=O)N[C@@H](CCCCNC(C)C)C(=O)N1CCC[C@H]1C(=O)N[C@H](C)C(N)=O,Inhibition,Rattus norvegicus [8],>80%
same,HR,Rattus norvegicus [9],62%
same,HR,Rattus norvegicus [1],68%
CC(=O)Nc1ccc(C[C@@H](NC(=O)[C@H](CNC(N)=O)NC(=O)[C@H](CO)NC(=O)[C@@H](Cc2cccnc2)NC(=O)[C@@H](Cc2ccc(Cl)cc2)NC(=O)[C@@H](Cc2ccc3ccccc3c2)NC(C)=O)C(=O)N[C@@H](CC(C)C)C(=O)N[C@@H](CCCCNC(C)C)C(=O)N2CCC[C@H]2C(=O)N[C@H](C)C(N)=O)cc1,Inhibition,Rattus norvegicus [5],>80%
CC(=O)N[C@H](Cc1ccc2ccccc2c1)C(=O)N[C@H](Cc1ccc(Cl)cc1)C(=O)N[C@H](Cc1cccnc1)C(=O)N[C@@H](CO)C(=O)N[C@@H](Cc1ccc(NC(=O)[C@@H]2CC(=O)NC(=O)N2)cc1)C(=O)N[C@H](Cc1ccc(NC(N)=O)cc1)C(=O)N[C@@H](CC(C)C)C(=O)N[C@@H](CCCCNC(C)C)C(=O)N1CCC[C@H]1C(=O)N[C@H](C)C(N)=O [DEGARELIX],Inhibition,Rattus norvegicus [6],>80%
same,IC50,[4],8.8 nM
same,Kb,[7],0.631 nM
CNC(=O)NCc1ccc(C[C@@H](NC(=O)[C@H](Cc2ccc(NC(=O)[C@@H]3CC(=O)NC(=O)N3)cc2)NC(=O)[C@H](CO)NC(=O)[C@@H](Cc2cccnc2)NC(=O)[C@@H](Cc2ccc(Cl)cc2)NC(=O)[C@@H](Cc2ccc3ccccc3c2)NC(C)=O)C(=O)N[C@@H](CC(C)C)C(=O)N[C@@H](CCCCNC(C)C)C(=O)N2CCC[C@H]2C(=O)N[C@H](C)C(N)=O)cc1,Inhibition,Rattus norvegicus [8],>80%
same,HR,Rattus norvegicus [9],67%
same,HR,Rattus norvegicus [1],56%
CC(=O)Nc1ccc(C[C@@H](NC(=O)[C@H](Cc2ccc(NC(=O)C[C@@H]3NC(=O)NC3=O)cc2)NC(=O)[C@H](CO)NC(=O)[C@@H](Cc2cccnc2)NC(=O)[C@@H](Cc2ccc(Cl)cc2)NC(=O)[C@@H](Cc2ccc3ccccc3c2)NC(C)=O)C(=O)N[C@@H](CC(C)C)C(=O)N[C@@H](CCCCNC(C)C)C(=O)N2CCC[C@H]2C(=O)N[C@H](C)C(N)=O)cc1,Inhibition,Rattus norvegicus [6],>80%
same,IC50,[4],8.1 nM
CC(=O)Nc1ccc(C[C@@H](NC(=O)[C@H](Cc2ccc(NC(N)=O)cc2)NC(=O)[C@H](CO)NC(=O)[C@@H](Cc2cccnc2)NC(=O)[C@@H](Cc2ccc(Cl)cc2)NC(=O)[C@@H](Cc2ccc3ccccc3c2)NC(C)=O)C(=O)N[C@@H](CC(C)C)C(=O)N[C@@H](CCCCNC(C)C)C(=O)N2CCC[C@H]2C(=O)N[C@H](C)C(N)=O)cc1 (Ac-[d2Nal][dPhe(4-Cl)][d3Pal]S[Phe(4-NHCONH2)][dPhe(4-NH2)](Ac)L[Lys(iPr)]P[dA]-NH2),Inhibition,Rattus norvegicus [6],>80%
same,IC50,[4],7.2 nM
CCNC(=O)NC[C@H](NC(=O)[C@H](CO)NC(=O)[C@@H](Cc1cccnc1)NC(=O)[C@@H](Cc1ccc(Cl)cc1)NC(=O)[C@@H](Cc1ccc2ccccc2c1)NC(C)=O)C(=O)N[C@H](Cc1ccc(NC(C)=O)cc1)C(=O)N[C@@H](CC(C)C)C(=O)N[C@@H](CCCCNC(C)C)C(=O)N1CCC[C@H]1C(=O)N[C@H](C)C(N)=O,Inhibition,Rattus norvegicus [5],>80%
CC(=O)N[C@H](Cc1ccc2ccccc2c1)C(=O)N[C@H](Cc1ccc(Cl)cc1)C(=O)N[C@H](Cc1cccnc1)C(=O)N[C@@H](CO)C(=O)N[C@@H](Cc1ccc(NC(=O)[C@@H]2CC(=O)NC(=O)N2)cc1)C(=O)N[C@H](Cc1ccc2ccccc2c1)C(=O)N[C@@H](CC(C)C)C(=O)N[C@@H](CCCCNC(C)C)C(=O)N1CCC[C@H]1C(=O)N[C@H](C)C(N)=O,Inhibition,Rattus norvegicus [5],>80%
